Active and inactive are the calls of the source.
Experiments:
Mus musculus [1] = species: Mus musculus; experiment: Analgesic activity as percentage analgesic efficacy on male albino Swiss-Webster mice with the hotplate test; Inactive; assay type: functional
Method in brief: (§1)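 Hot-plate test at 52.5 ± 0.1 °C, 45 s cutoff, compound dosed at its maximal nontoxic dose (the highest dose giving no visible behavioural change to blinded observers). Efficacy = (maximum reaction time − pretest time) / the same difference for morphine-HCl 8 mg/kg sc × 100.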

Mus musculus [2] = species: Mus musculus; experiment: Analgesic activity as percentage analgesic efficacy on male albino swiss-webster mice with the hotplate test; assay type: functional; set-up: concentration or dose not given beside the values; method in brief: as §1
[3] = molecular target: Muscarinic acetylcholine receptor (Mus musculus) (UniProt Q920H4+Q9ERZ4+P12657+P32211+Q9ERZ3); experiment: Analgesic activity after subcutaneous administration in male albino Swiss-Webster mice with the hotplate test; assay type: functional, organism-based
Method in brief: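 Mouse hot-plate test, plate held at 52.5 ± 0.1 °C with a 45 s cutoff. Drug given subcutaneously, 8 to 20 mice per test. Potency expressed as ED50.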

Mus musculus [4] = species: Mus musculus; experiment: The compound was evaluated for the analgesic activity as percentage analgesic efficacy on male albino Swiss-Webster mice with the hotplate test;Inactive; assay type: functional, organism-based; method in brief: as §1
[5] = molecular target: Muscarinic acetylcholine receptor; experiment: Binding affinity for [3H]QNB in membrane preparations from rat brain tissue
Method in brief: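 [3H]QNB binding to rat brain membrane preparations. pKi calculated with the LIGAND program, mean of at least three experiments.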

Mus musculus [6] = species: Mus musculus; experiment: The compound was evaluated for the analgesic activity as percentage analgesic efficacy on male albino Swiss-Webster mice with the hotplate test; inactive; assay type: functional, organism-based; method in brief: as §1

SMILES	Analgesic efficacy (Mus musculus [1])	Analgesic efficacy (Mus musculus [2]) [%]	ED50 [3] [mg/kg]	also measured
CC(Cc1ccc(Cl)cc1)C(=O)OC1CC2CCC(C1)N2C (configuration not stated)	inactive	–	–	–
CC(C(=O)OC1CC2CCC(C1)N2C)c1ccc(F)cc1 (configuration not stated)	–	79	31	–
CC(C(=O)OC1CC2CCC(C1)N2C)c1cccs1 (configuration not stated)	–	21	5.4	–
C[C@@H](C(=O)OC1CC2CCC(C1)N2C)c1ccccc1 (some centres not stated)	–	–	–	Analgesic efficacy (Mus musculus [4]): inactive
CC(C(=O)OC1CC2CCC(C1)N2C)c1ccc(Cl)c(Cl)c1 (configuration not stated)	–	42	1	–
CC(C(=O)OC1CCN(C)CC1)c1ccc(Br)cc1 (configuration not stated)	inactive	–	–	–
O=C(OC1CC2CCC(C1)N2)C(CO)c1ccccc1 (configuration not stated)	–	35	5	–
CC(C(=O)OC1CC2CCC(C1)N2C)c1ccc([N+](=O)[O-])cc1 (configuration not stated)	–	38	18	–
CN1[C@@H]2CC[C@H]1C[C@@H](OC(=O)C(CO)c1ccccc1)C2 (mixture of isomers)	–	42	0.7	–
CCN(CC)CCOC(=O)C(CO)c1ccc(Cl)cc1 (configuration not stated)	inactive	–	–	–
COc1ccc(C(C)C(=O)OC2CC3CCC(C2)N3C)cc1 (configuration not stated)	–	97	32	–
CN(C)CCCOC(=O)C(CO)c1ccccc1.O=C(O)C(Oc1ccccc1)C(Oc1ccccc1)C(=O)O (configuration not stated)	inactive	–	–	–
CC(C(=O)OCCCN(C)C)c1ccc(Br)cc1 (configuration not stated)	inactive	–	–	–
CN1C2CCC1CC(OC(=O)C(Cl)c1ccccc1)C2 (configuration not stated)	inactive	–	–	–
CN1[C@@H]2CC[C@H]1C[C@H](OC(=O)[C@@H](CO)c1ccccc1)C2	–	41	0.7	–
CC(C(=O)OC1CC2CCC(C1)N2C)c1ccc(Br)cc1.O=C(O)/C=C\C(=O)O (racemic)	–	–	–	Log Ki [5]: -6.96
CCN1C2CCC1CC(OC(=O)C(CO)c1ccccc1)C2 (configuration not stated)	–	33	7.3	–
CC(C(=O)OC1CC2CCC(C1)N2C)c1cccc(Cl)c1 (configuration not stated)	–	71	37	–
CC(C(=O)OC1CC2CCC(C1)N2C)c1ccc(N)cc1 (configuration not stated)	–	41	6	–
CC(COC1CC2CCC(C1)N2C)c1ccc(Br)cc1 (configuration not stated)	–	45	32	–
CC(C(=O)OC1CC2CCC(C1)N2C)c1ccc(Cl)cc1.O=C(O)/C=C\C(=O)O (configuration not stated)	–	83	36	Log Ki [5]: -7.02
CN1[C@@H]2CC[C@H]1C[C@H](OC(=O)[C@H](CO)c1ccccc1)C2	inactive	–	–	–
CC(C(=O)OC1CC2CCC(C1)N2C)c1ccc(Br)cc1 (racemic)	–	101	–	–

SMILES	Analgesic efficacy (Mus musculus [1])	Analgesic efficacy (Mus musculus [2]) [%]	ED50 [3] [mg/kg]	also measured
CC(C(=O)OC1CC2CCC(C1)N2Cc1ccccc1)c1ccc(Br)cc1 (configuration not stated)	–	34	28	–
CC(C)Cc1ccc(C(C)C(=O)OC2CC3CCC(C2)N3C)cc1 (configuration not stated)	–	40	27	–
CC(C(=O)OC1CC2CCC(C1)N2C)c1ccc(Br)cc1 (stereo in doubt; (-)-19)	–	83	16	–
CN1C2CCC1CC(OC(=O)Cc1ccc(Br)cc1)C2 (configuration not stated)	inactive	–	–	–
CC(C(=O)OC1CC2CCC(C1)N2C)c1ccccc1Br (configuration not stated)	–	62	30	–
CCN(CC)CC#CCOC(=O)C(C)c1ccc(Br)cc1 (configuration not stated)	inactive	–	–	–
CC(C(=O)OC1CC2CCC(C1)N2C)c1ccccc1Cl (configuration not stated)	–	83	36	–
CN1C2CCC1CC(OC(=O)C(CO)c1ccc(Cl)cc1)C2 (configuration not stated)	–	37	0.6	–
COc1ccc(C(CO)C(=O)OC2CC3CCC(C2)N3C)cc1 (configuration not stated)	inactive	–	–	–
CN1CCC(OC(=O)C(CO)c2ccc(Cl)cc2)CC1 (configuration not stated)	–	26	5	–
CC(C(=O)OC1CC2CCC(C1)N2)c1ccc(Br)cc1 (configuration not stated)	inactive	–	–	–
CC(C(=O)OC1CC2CCC(C1)N2C)c1ccc(N(C)C)cc1 (configuration not stated)	inactive	–	–	–
C[C@H](C(=O)OC1CC2CCC(C1)N2C)c1ccccc1 (some centres not stated)	–	29	3.1	–
CC(C(=O)OC1CC2CCC(C1)N2C)c1ccccc1 (racemic)	–	35	5	–
CC(C(=O)OC1CC2CCC(C1)N2C)c1ccc(C(F)(F)F)cc1 (configuration not stated)	–	26	31	–
CCN1C2CCC1CC(OC(=O)C(C)c1ccc(Br)cc1)C2 (configuration not stated)	–	–	–	Analgesic efficacy (Mus musculus [6]): inactive
CCC(C(=O)OC1CC2CCC(C1)N2C)c1ccc(Br)cc1 (configuration not stated)	–	81	33	–
CCN(CC)CC#CCOC(=O)C(CO)c1ccccc1.O=C(O)C(Oc1ccccc1)C(Oc1ccccc1)C(=O)O (configuration not stated)	inactive	–	–	–
CCN(CC)CCOC(=O)C(C)c1ccc(Br)cc1 (configuration not stated)	inactive	–	–	–
CC(C(=O)OC1CC2CCC(C1)N2C)c1ccc(Br)cc1 (single isomer, unassigned; (+))	–	92	17	–
CN1C2CCC1CC(OC(=O)Cc1ccccc1)C2 (configuration not stated)	inactive	–	–	–
CC(C(=O)OC1CC2CCC(C1)N2C)c1ccsc1 (configuration not stated)	–	44	22	–
